High-throughput results (PubChem BioAssay)
AHR activator: human AHR activation; P35869; hit rate 2.5% among 320,000; activation, % at 5 µM; AID 2796; AHR-responsive luciferase reporter cells, luminescence; in the data active = activation above about 47%
Fh CTSL1 inh: counter-screen for PFM18AAP inhibitors: inhibitors of F. hepatica cathepsin L1; inhibition, % at 5.96 µM; recombinant F. hepatica cathepsin L1, Z-Leu-Arg-MCA fluorescence; AID 1906; hit rate 0.49% among 300,000;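 active = inhibition above the mean of all tested compounds plus 3 SD, set per screening campaign, cut at about 17% in these data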
SENP1 inh: blocks the human SENP1 SUMO protease catalytic domain. Q9P0U3. recombinant SENP1 catalytic domain, CyPet-SUMO1-YPet FRET cleavage. inhibition, % at 10 µM. hit rate 0.21% among 360,000. AID 624204;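 active = inhibition at least 30% at 10 µM, raw YFP signal under a set limit, fluorescence ratio 0.5 to 1.5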
Target sequence (Q9P0U3 419-644 limits assumed): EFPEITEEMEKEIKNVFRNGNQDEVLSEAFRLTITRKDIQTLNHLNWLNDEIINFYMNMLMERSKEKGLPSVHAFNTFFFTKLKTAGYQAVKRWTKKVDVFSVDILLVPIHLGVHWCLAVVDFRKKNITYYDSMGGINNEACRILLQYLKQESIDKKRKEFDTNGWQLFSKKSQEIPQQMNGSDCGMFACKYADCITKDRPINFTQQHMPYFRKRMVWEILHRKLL
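material = recombinant human SENP1 catalytic domain, His6-tagged | quantity = 20 pM enzyme | reagent = 25 nM SUMO1 FRET substrate | compound dosing = 10 µM single point, 0.5% DMSO | timing = 50 min enzyme reaction, room temperature, light-protected | detection = FRET, CFP and YFP emission | control set = no-enzyme low, enzyme-DMSO high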
FXN GAA850 act: increases GAA850 frataxin promoter reporter activity; HEK293 lucGAA850 FXN promoter luciferase reporter, 24 h; percent of 10 µM SAHA response; activation, % at 6 µM; hit rate 0.56% among 360,000; AID 540364;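 active = activation above the average of all compounds screened plus 3 SD, cutoff fixed separately per campaign, cut at about 7.5% in these data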
HDAC3 inhib: blocks human histone deacetylase 3; O15379; recombinant HDAC3, fluorogenic peptide/trypsin coupled, fluorescence; inhibition, % at 8.3 µM; hit rate 0.15% among 320,000; AID 2718; in the data active = inhibition above about 26%, passing the limit was not always enough
Target sequence (O15379 whole entry, looked up): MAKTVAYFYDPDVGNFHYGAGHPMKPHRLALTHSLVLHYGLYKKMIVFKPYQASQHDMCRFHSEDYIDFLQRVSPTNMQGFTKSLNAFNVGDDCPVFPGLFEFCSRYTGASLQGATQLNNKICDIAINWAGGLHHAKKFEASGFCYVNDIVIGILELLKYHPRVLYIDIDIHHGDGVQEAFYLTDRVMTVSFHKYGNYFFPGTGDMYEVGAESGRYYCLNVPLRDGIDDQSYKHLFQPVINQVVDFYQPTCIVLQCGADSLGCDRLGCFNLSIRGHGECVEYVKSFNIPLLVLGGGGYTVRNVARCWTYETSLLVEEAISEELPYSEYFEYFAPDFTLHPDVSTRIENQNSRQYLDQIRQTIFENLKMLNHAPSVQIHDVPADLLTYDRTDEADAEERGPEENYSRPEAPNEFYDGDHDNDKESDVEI
M18AAP inhibitor: PfM18AAP enzyme inhibition | recombinant PfM18AAP, H-Glu-NHMec fluorogenic cleavage | inhibition, % at 7.35 µM | hit rate 1.2% among 290,000 | AID 1822;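 active = inhibition above the campaign mean inhibition over all tested compounds plus 3 SD, cut at about 28% in these data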
AHR act confirm: human AHR activation, confirmation | shares compounds with AHR activator | human cells, AHR-responsive luciferase reporter, luminescence | activation, % at 9 µM | hit rate 87% among 2,300 | AID 2845; in the data active = activation above about 49%;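 also: HepG2 hepatoma cells carrying a DRE-driven firefly luciferase reporter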
PXR counter: activates human PXR in AHR activator counter-screen | shares compounds with AHR activator | cell-based PXR reporter, luciferase luminescence | activation, % at 11.6 µM | hit rate 88% among 2,300 | AID 434939; in the data active = activation above about 11%;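 also: human hepatoma DPX-2 cells expressing full-length human PXR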
Each line names hits and unclear results; the compound was inactive in the other large screens (follow-up assays come after a bar, where shown). Rows were chosen to be rich in hits. Some 4.2% of all compounds tested hit in one or more screens of this group.

Cc1ccc(S(=O)(=O)N(C)C)cc1NC(=S)NCCCn1ccnc1	none
Cc1cc2c(cc1C)-n1nnnc1C(N1CCN(C(=O)OCc3ccccc3)CC1)C(=O)N2 (centres undefined)	none (no result: AHR activator, Fh CTSL1 inh, FXN GAA850 act, HDAC3 inhib, M18AAP inhibitor)
Cc1ccc(OCC(=O)NCc2ccccc2)c([N+](=O)[O-])n1	none
Cc1nnc(N2C(=O)c3cccc4c([N+](=O)[O-])ccc(c34)C2=O)s1	AHR activator 87 | AHR act confirm 100
Cc1nn(C)cc1/C=N/NC(=O)CSc1ccccn1	none
CN(C)c1ccc(Nc2nc(N)c([N+](=O)[O-])c(N3CCOCC3)n2)cc1	AHR activator 82.2 | AHR act confirm 68.2 | PXR counter 38.5
COc1ccccc1NC(=S)NC(=O)c1ccc(-c2ccc(Cl)cc2)o1	none
Oc1c(C=NCc2ccc(F)cc2)[nH]c2ccc(Br)c(Cl)c12	AHR activator 81 (no result: SENP1 inh, FXN GAA850 act) | AHR act confirm 86 | PXR counter 31
COc1ccc2sc(-c3ccc(SC)cc3)c(-c3ccc(O)cc3)c2c1	AHR activator 80 (no result: Fh CTSL1 inh, M18AAP inhibitor) | AHR act confirm 84 | PXR counter 19
N#Cc1c(-c2ccc(Br)cc2)cc(-c2cccnc2)nc1N	AHR activator 93 | AHR act confirm 73 | PXR counter 18
C[C@H](c1ccccc1)N1C[C@@H](COCc2ccccc2)Oc2cc(N3CC[C@@H](N(C)C)C3)ccc2S1(=O)=O	none (no result: AHR activator, Fh CTSL1 inh, FXN GAA850 act, HDAC3 inhib, M18AAP inhibitor)
COC(=O)c1ccccc1NC(=O)NCCc1ccccc1OC	AHR activator 88 (no result: HDAC3 inhib) | AHR act confirm 110 | PXR counter 32
BrC(=C\c1ccccc1)/C=N/Nc1nc2ccccc2[nH]1	AHR activator 148.7 | AHR act confirm 49.1 | PXR counter 59.1
CC(=O)Nc1ccc2c(c1)C(=O)c1ccccc1C2=O	AHR activator 152.2 | AHR act confirm 120.9 | PXR counter 34.9
C/C(=C\C(=O)c1ccccc1)NNc1nc2ccccc2s1	AHR activator 97 | AHR act confirm inactive | PXR counter 54
COc1ccc(C)cc1NC(=O)C(OC(=O)CNC(=O)c1ccc(Br)cc1)c1ccccc1 (centres undefined)	AHR activator 81.1, Fh CTSL1 inh 17.6 | AHR act confirm 85.2 | PXR counter 51.5
COc1cc2c(cc1OC)/C(=C/C(=O)OCc1ccccc1)OC2	none (no result: AHR activator, Fh CTSL1 inh, FXN GAA850 act, HDAC3 inhib, M18AAP inhibitor)
OC(c1cc(F)cc(Cl)c1)c1ncc(-c2ccccc2Cl)[nH]1 (centres undefined)	none (no result: AHR activator, Fh CTSL1 inh, HDAC3 inhib, M18AAP inhibitor)
COc1cc(-c2ccc3oc(-c4ccsc4)c(C#CC4(O)CCCCC4)c3c2)cc(OC)c1OC	none (no result: M18AAP inhibitor)
COC(=O)C1(C(F)(F)F)C2C=CC(C2)N1S(=O)(=O)c1ccc(C)cc1 (centres undefined)	none
O=C(CSc1ncccn1)N(Cc1cccnc1)C(CCc1ccccc1)c1nc2ccccc2[nH]1 (centres undefined)	none (no result: AHR activator, Fh CTSL1 inh, FXN GAA850 act, HDAC3 inhib, M18AAP inhibitor)
Cc1ccccc1-c1n[nH]nc1C1=CC(=O)CC(C)(C)C1	none (no result: AHR activator, Fh CTSL1 inh, HDAC3 inhib, M18AAP inhibitor)
CS(=O)(=O)c1ccc(-c2sc3ccccc3c2C#CCCO)cc1	none (no result: Fh CTSL1 inh, M18AAP inhibitor)
CCOC(=O)[C@]12CCC=C1N(CCC1=CCCCC1)C(=O)[C@H](CC(=O)N1CCSCC1)C2	none (no result: AHR activator, Fh CTSL1 inh, FXN GAA850 act, HDAC3 inhib, M18AAP inhibitor)
COC(=O)Nc1nnc(-c2ccccc2OC)s1	AHR activator 107.0 | AHR act confirm 139.6 | PXR counter 16.8
O=C(Nc1ccon1)Nc1cc(Cl)ccc1Cl	AHR activator 122 | AHR act confirm 101 | PXR counter 11
CCOc1ccc2oc(C(=O)Nc3nccs3)c(C)c2c1	AHR activator 107 (no result: Fh CTSL1 inh, M18AAP inhibitor) | AHR act confirm 162 | PXR counter 23
O=C1C=C(c2ccc(Br)c3ccccc23)C[C@@H](c2ccc3c(c2)OCO3)C1	AHR activator 88.9 (no result: Fh CTSL1 inh, M18AAP inhibitor) | AHR act confirm 95.4 | PXR counter 32.4
CC1=C2C3OC(=O)C(C)C3CCC2(C)C=C(Br)C1=O (centres undefined)	none (no result: AHR activator, Fh CTSL1 inh, HDAC3 inhib, M18AAP inhibitor)
O=C(NNC(=O)C1CC1)c1cc2cc3ccccc3nc2s1	AHR activator 109.8 | AHR act confirm 72.1 | PXR counter 12.1
CC(=O)c1c(O)cc(O)cc1O	none (no result: AHR activator, Fh CTSL1 inh, HDAC3 inhib, M18AAP inhibitor)
Cc1ccccc1C(=O)NC(=S)NCCc1ccccc1	AHR activator 86 | AHR act confirm 104 | PXR counter 27
COc1cc(OC)c(/C=N/NC(=O)c2ccncc2)cc1Br	none
COC(=O)c1cnn(-c2ccc(F)cc2F)c1/C=N/NC(N)=S	none
CSc1cccc(NC(=O)c2[nH]c(C)c(C(C)=O)c2C)c1	none
O=C(COC(=O)c1ccc([N+](=O)[O-])s1)NCCc1ccccc1	none (no result: Fh CTSL1 inh, M18AAP inhibitor)
CC1CC1c1ccc(/C=C(\C#N)C(=O)Nc2ccc(Cl)cc2)o1 (centres undefined)	AHR activator 90 | AHR act confirm inactive | PXR counter 45
CCc1nc(SCC(=O)c2cccc([N+](=O)[O-])c2)n[nH]1	none
O=c1[nH]c(CSc2ccccn2)nc2c1cnn2-c1ccccc1	AHR activator 97 | AHR act confirm 71 | PXR counter 34
CN(CC(=O)Nc1cccc(F)c1)C(=O)CSc1nc2ccccc2s1	none (no result: M18AAP inhibitor)
O=C(/C=C/[C@H]1O[C@@H](n2ccc(=O)[nH]c2=O)[C@H](O)[C@@H]1O)NCc1ccco1	none (no result: AHR activator, Fh CTSL1 inh, FXN GAA850 act, HDAC3 inhib, M18AAP inhibitor)
CCN1CCSc2ccc(C(=O)NCc3ccccc3F)cc21	none
N=C(N)N=Nc1c(O)[nH]c2ccc(Br)cc12	AHR activator 93.2 | AHR act confirm 87.9 | PXR counter 28.3
N#C/C(=C\c1cccc(O)c1)C(=O)N1CCCCC1	none
Cc1ccccc1C(=O)O/N=C(\N)c1ccccc1	AHR activator 79 | AHR act confirm 95 | PXR counter inactive
O=C(O)c1cc(N=Cc2c(O)c3ccccc3oc2=O)ccc1O	none (no result: AHR activator, Fh CTSL1 inh)
C=CCn1c(O)c(N=NC(=S)Nc2cccc(C)c2)c2ccccc21	AHR activator 123 | AHR act confirm 78 | PXR counter 59
O=C(/C=C/Nc1ccc(F)cc1F)c1ccc(Br)cc1	AHR activator 90.3 (no result: M18AAP inhibitor) | AHR act confirm 90.0 | PXR counter 12.1
Cc1ccc2cc(/C=N/Nc3nc4ccccc4[nH]3)c(Cl)nc2c1	none (no result: AHR activator, Fh CTSL1 inh, HDAC3 inhib)
COc1c(F)cccc1C1=CC(=O)C[C@H](c2ccc3c(c2)OCO3)C1	AHR activator 101.2 (no result: Fh CTSL1 inh, M18AAP inhibitor) | AHR act confirm 75.5 | PXR counter 65.9
Nc1nc(-c2ccccc2)c(N=Nc2ccc(Cl)cc2)s1	AHR activator 120 | AHR act confirm 88 | PXR counter 14
CCCc1nn(C)c(C(=O)Nc2cccc(C)c2)c1Cl	none
Cc1ccc(C(=O)NCCNc2nc3cc(C)c(C)cc3cc2C)cc1	AHR activator 82 | AHR act confirm 77 | PXR counter 28
COc1cc(/C=C/c2ccc3c(Br)cc(Br)c(O)c3n2)ccc1O	HDAC3 inhib inconclusive
CCCS(=O)(=O)N1CCCC(C(=O)NCCCN(CC)c2cccc(C)c2)C1 (centres undefined)	none
